# Test results from ChEMBL document CHEMBL1121911, “Analgesic narcotic antagonists. 8. 7 alpha-Alkyl-4,5 alpha-epoxymorphinan-6-ones” (1981).
# The source made the active and inactive calls. The calls are words filed in the database; no cut-off is given here.
# How the values were obtained:
# [1] = test system: Rattus norvegicus; experiment: Narcotic antagonist activity in heat stimulus rat tail flick assay after subcutaneous administration; format: functional; settings: sc
# Method in brief: (§1)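 Subcutaneous dosing. Salts were given in distilled H2O, and free bases were dissolved with 1 N HCl and then diluted. Each ED50 (agonist) or AD50 (antagonist) came from at least three doses, with at least five animals per dose.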
# [2] = test system: Mus musculus; experiment: Narcotic agonistic activity in acetic acid mouse writhing assay after subcutaneous administration of the drug; format: functional; settings: sc; method in brief: as §1
# [3] = test system: Rattus norvegicus; experiment: Compound was tested for antinociceptive activity in heat stimulus rat tail flick assay after subcutaneous administration of the drug at a dose of 23 umol/Kg; Inactive; format: functional, organism-based
# [4] = test system: Mus musculus; experiment: Compound was tested for narcotic agonistic activity in acetic acid mouse writhing assay after subcutaneous administration of the drug at a dose of 23 uM/kg; Inactive; format: functional, organism-based
# [5] = test system: Rattus norvegicus; experiment: Compound was tested for antinociceptive activity in heat stimulus rat tail flick assay after subcutaneous administration of the drug at a dose of 30 umol/Kg; Inactive; format: functional, organism-based
# [6] = test system: Rattus norvegicus; experiment: Compound was tested for antinociceptive activity in heat stimulus rat tail flick assay after subcutaneous administration of the drug; format: functional; settings: sc; method in brief: as §1
# [7] = test system: Rattus norvegicus; experiment: Compound was tested for antinociceptive activity in heat stimulus rat tail flick assay after subcutaneous administration of the drug at a dose of 21 umol/Kg; Inactive; format: functional, organism-based
# [8] = test system: Mus musculus; experiment: Compound was tested for narcotic agonistic activity in acetic acid mouse writhing assay after subcutaneous administration of the drug at a dose of 18 uM/kg; Inactive; format: functional, organism-based
# [9] = test system: Rattus norvegicus; experiment: Compound was tested for antinociceptive activity in heat stimulus rat tail flick assay after subcutaneous administration of the drug at a dose of 18 umol/Kg; Inactive; format: functional, organism-based
# [10] = test system: Rattus norvegicus; experiment: Compound was tested for antinociceptive activity in heat stimulus rat tail flick assay after subcutaneous administration of the drug at a dose of 28 umol/Kg; Inactive; format: functional, organism-based
# [11] = test system: Rattus norvegicus; experiment: Compound was tested for antinociceptive activity in heat stimulus rat tail flick assay after subcutaneous administration of the drug at a dose of 29 umol/Kg; Inactive; format: functional, organism-based
# [12] = test system: Mus musculus; experiment: Compound was tested for narcotic agonistic activity in acetic acid mouse writhing assay after subcutaneous administration of the drug at a dose of 26 uM/kg; Inactive; format: functional, organism-based
# [13] = test system: Mus musculus; experiment: Compound was tested for narcotic agonistic activity in acetic acid mouse writhing assay after subcutaneous administration of the drug at a dose of 25 uM/kg; Inactive; format: functional, organism-based
# [14] = test system: Rattus norvegicus; experiment: Compound was tested for antinociceptive activity in heat stimulus rat tail flick assay after subcutaneous administration of the drug at a dose of 25 umol/Kg; Inactive; format: functional, organism-based
# [15] = test system: Mus musculus; experiment: Compound was tested for narcotic agonistic activity in acetic acid mouse writhing assay after subcutaneous administration of the drug at a dose of 28 uM/kg; Inactive; format: functional, organism-based
compound,measurement,setting,value
C[C@H]1CC2C3Cc4ccc(O)c5c4C2(CCN3CC2CC2)C(O5)C1=O (stereo not given in full),ED50,[1],4.4 µmol/kg
same,ED50,[2],1.1 µmol/kg
COc1ccc2c3c1O[C@H]1C(=O)[C@@H](CC(C)(C)C)CC4C(C2)N(C)CCC341 (stereo not given in full),ED50,[3],inactive
same,ED50,[4],inactive
O=C1CCC2C3Cc4ccc(O)c5c4C2(CCN3CC2CC2)[C@H]1O5 (stereo not given in full),ED50,[1],0.6 µmol/kg
same,ED50,[2],4.1 µmol/kg
O=C1CCC2C3Cc4ccc(O)c5c4C2(CCN3CC2CCC2)[C@H]1O5 (stereo not given in full),ED50,[1],5 µmol/kg
same,ED50,[2],0.2 µmol/kg
COc1ccc2c3c1O[C@H]1c4oc(C)cc4CC4C(C2)N(C)CCC341 (stereo not given in full),ED50,[5],inactive
same,ED50,[2],12.3 µmol/kg
Oc1ccc2c(c1)[C@@]13CCCC[C@@]1(O)[C@@H](C2)N(CC1CCC1)CC3 [BUTORPHANOL],ED50,[1],2 µmol/kg
same,ED50,[2],0.3 µmol/kg
C[C@@H]1C(=O)[C@@H]2Oc3c(O)ccc4c3C23CCN(CC2CCC2)C(C4)C3[C@H]1C (stereo not given in full),ED50,[1],6.5 µmol/kg
same,ED50,[2],15 µmol/kg
COc1ccc2c(c1OC)C13CCN(CC4CC4)C(C2)C1C[C@H](C)C(=O)C3 (stereo not given in full),ED50,[1],~25 µmol/kg
same,ED50,[2],9.1 µmol/kg
CCCCC[C@H]1CC2C3Cc4ccc(OC)c5c4C2(CCN3C)[C@@H](O5)C1=O (stereo not given in full),ED50,[2],20.7 µmol/kg
C[C@H]1CC2(O)C3Cc4ccc(O)c5c4C2(CCN3CC2CCC2)[C@@H](O5)C1=O (stereo not given in full),ED50,[1],14.6 µmol/kg
same,ED50,[2],3.5 µmol/kg
COc1ccc2c3c1O[C@H]1[C@@H](O)C=C[C@H]4[C@@H](C2)N(C)CC[C@@]341 [CODEINE],ED50,[6],75 µmol/kg
same,ED50,[2],10.3 µmol/kg
CC[C@H]1CC2C3Cc4ccc(OC)c5c4C2(CCN3C)[C@@H](O5)C1=O (stereo not given in full),ED50,[7],inactive
same,ED50,[2],4.6 µmol/kg
COc1ccc2c(c1O)C13CCN(CC4CC4)C(C2)C1[C@@H](C)[C@H](C)C(=O)C3 (stereo not given in full),ED50,[1],> 25 µmol/kg
same,ED50,[2],> 25 µmol/kg
COc1ccc2c3c1O[C@H]1[C@@H](O)[C@@H](CC(C)(C)O)CC4C(C2)N(C)CCC341 (stereo not given in full),ED50,[8],inactive
same,ED50,[6],> 18 µmol/kg
CN1CC[C@]23c4c5ccc(O)c4O[C@H]2[C@@H](O)C=C[C@H]3[C@H]1C5 [MORPHINE],ED50,[6],19 µmol/kg
COc1ccc2c3c1O[C@H]1C(=O)[C@@H](C)CC4(O)C(C2)N(CC2CCC2)CCC314 (stereo not given in full),ED50,[9],inactive
same,ED50,[2],1.2 µmol/kg
COc1ccc2c3c1O[C@H]1[C@@H](O)[C@@H](CC(C)=O)CC4C(C2)N(C)CCC341 (stereo not given in full),ED50,[10],inactive
same,ED50,[2],> 28 µmol/kg
COc1ccc2c3c1O[C@H]1C(=O)CCC4(O)C(C2)N(CC2CCC2)CCC314 (stereo not given in full),ED50,[1],> 18 µmol/kg
same,ED50,[2],16.2 µmol/kg
COc1ccc2c3c1O[C@H]1c4[nH]c(C)cc4CC4C(C2)N(C)CCC341 (stereo not given in full),ED50,[11],inactive
same,ED50,[2],> 29 µmol/kg
CC(C)=CCN1CC[C@]2(C)c3cc(O)ccc3C[C@H]1[C@H]2C [(+)-PENTAZOCINE],ED50,[1],36.4 µmol/kg
same,ED50,[2],13 µmol/kg
C[C@@H]1C(=O)[C@@H]2Oc3c(O)ccc4c3C23CCN(CC2CC2)C(C4)C3[C@H]1C (stereo not given in full),ED50,[1],1.5 µmol/kg
same,ED50,[12],inactive
COc1ccc2c3c1OC1C(=O)[C@@H](C)CC4C(C2)N(CC2CC2)CCC314 (stereo not given in full),ED50,[13],inactive
same,ED50,[1],4.1 µmol/kg
COc1ccc2c3c1O[C@H]1C(=O)[C@@H](C)[C@H](C)C4C(C2)N(CC2CC2)CCC341 (stereo not given in full),ED50,[1],2.4 µmol/kg
same,ED50,[2],> 25 µmol/kg
COc1ccc2c3c1O[C@H]1C(=O)[C@@H](C)CC4C(C2)N(CC2CCC2)CCC341 (stereo not given in full),ED50,[1],> 25 µmol/kg
same,ED50,[2],> 25 µmol/kg
C[C@H]1CC2C3Cc4ccc(O)c5c4C2(CCN3CC2CCC2)[C@@H](O5)C1=O (stereo not given in full),ED50,[1],33.1 µmol/kg
same,ED50,[2],0.8 µmol/kg
C=CCN1CC[C@]23c4c5ccc(O)c4O[C@H]2[C@@H](O)C=C[C@H]3[C@H]1C5 [NALORPHINE],ED50,[1],2.5 µmol/kg
same,ED50,[2],3.5 µmol/kg
COc1ccc2c3c1O[C@H]1C(=O)CC[C@H]4[C@@H](C2)N(C)CC[C@]314 [HYDROCODONE],ED50,[6],5.2 µmol/kg
same,ED50,[2],2.4 µmol/kg
COc1ccc2c3c1O[C@H]1C(=O)CCC4C(C2)N(CC2CCC2)CCC341 (stereo not given in full),ED50,[2],20.3 µmol/kg
C[C@H]1CC2(O)C3Cc4ccc(O)c5c4C2(CCN3CC2CC2)[C@@H](O5)C1=O (stereo not given in full),ED50,[1],0.09 µmol/kg
same,ED50,[12],inactive
COc1ccc2c3c1O[C@H]1C(=O)[C@@H](Cc4ccccc4)CC4C(C2)N(C)CCC341 (stereo not given in full),ED50,[14],inactive
same,ED50,[2],> 25 µmol/kg
COc1ccc2c3c1O[C@H]1C(=O)CCC4C(C2)N(CC2CC2)CCC341 (stereo not given in full),ED50,[1],7.9 µmol/kg
same,ED50,[2],39.6 µmol/kg
COc1ccc2c3c1O[C@H]1C(=O)[C@@H](C)CC4(O)C(C2)N(CC2CC2)CCC314 (stereo not given in full),ED50,[1],25.4 µmol/kg
same,ED50,[2],18.7 µmol/kg
COc1ccc2c3c1O[C@H]1C(=O)[C@@H](C)CC4C(C2)N(C)CCC341 (stereo not given in full),ED50,[6],4.2 µmol/kg
same,ED50,[2],2.7 µmol/kg
COc1ccc2c(c1O)C13CCN(CC4CC4)C(C2)C1C[C@H](C)C(=O)C3 (stereo not given in full),ED50,[1],> 28 µmol/kg
same,ED50,[2],9.7 µmol/kg
COc1ccc2c3c1O[C@H]1C(=O)[C@@H](C)[C@H](C)C4C(C2)N(CC2CCC2)CCC341 (stereo not given in full),ED50,[1],> 26 µmol/kg
same,ED50,[2],> 26 µmol/kg
COc1ccc2c3c1O[C@H]1C(=O)CC[C@@]4(O)[C@@H](C2)N(C)CC[C@]314 [OXYCODONE],ED50,[6],2.9 µmol/kg
same,ED50,[2],1.5 µmol/kg
CN1CC[C@]23c4c5ccc(O)c4O[C@H]2C(=O)CC[C@H]3[C@H]1C5 [HYDROMORPHONE],ED50,[6],1.3 µmol/kg
same,ED50,[2],0.3 µmol/kg
O=C1CC[C@@]2(O)[C@H]3Cc4ccc(O)c5c4[C@@]2(CCN3CC2CC2)[C@H]1O5 [NALTREXONE],ED50,[1],0.2 µmol/kg
same,ED50,[2],> 28 µmol/kg
COc1ccc2c3c1O[C@H]1C(=O)/C(=C/N(C)C)CC4C(C2)N(C)CCC341 (stereo not given in full),ED50,[10],inactive
same,ED50,[2],11 µmol/kg
COc1ccc2c3c1O[C@H]1C(=O)[C@@H](CO)CC4C(C2)N(C)CCC341 (stereo not given in full),ED50,[5],inactive
same,ED50,[2],9.1 µmol/kg
COc1ccc2c3c1O[C@H]1C(=O)CC[C@@]4(O)[C@@H](C2)N(CC2CC2)CC[C@]314,ED50,[1],0.7 µmol/kg
same,ED50,[15],inactive
COc1ccc2c(c1O)C13CCN(CC4CCC4)C(C2)C1[C@@H](C)[C@H](C)C(=O)C3 (stereo not given in full),ED50,[1],> 22 µmol/kg
same,ED50,[2],14 µmol/kg
C[C@H]1[C@H]2Cc3ccc(O)cc3[C@]1(C)CCN2CC1CC1 [CYCLAZOCINE],ED50,[1],0.8 µmol/kg
same,ED50,[2],0.4 µmol/kg
O=C1CCC2(O)C3Cc4ccc(O)c5c4C2(CCN3CC2CCC2)[C@H]1O5 (stereo not given in full),ED50,[1],1.1 µmol/kg
same,ED50,[2],9.7 µmol/kg
